Data reported in ChEMBL document CHEMBL1795318, “Development of tetrahydroisoquinoline-based hydroxamic acid derivatives: potent histone deacetylase inhibitors with marked in vitro and in vivo antitumor activities” (J Med Chem, 2011).
pIC50: −log10 of the molar value. Activity calls are given as the source filed them. No cut-off for these calls is given here.

Key:
[1] = target: T1, Histone deacetylase 8 (Homo sapiens, UniProt Q9BY41); experiment: Inhibition of HDAC8 after 30 mins by fluorescence microplate reader
T1 sequence (Q9BY41 whole entry): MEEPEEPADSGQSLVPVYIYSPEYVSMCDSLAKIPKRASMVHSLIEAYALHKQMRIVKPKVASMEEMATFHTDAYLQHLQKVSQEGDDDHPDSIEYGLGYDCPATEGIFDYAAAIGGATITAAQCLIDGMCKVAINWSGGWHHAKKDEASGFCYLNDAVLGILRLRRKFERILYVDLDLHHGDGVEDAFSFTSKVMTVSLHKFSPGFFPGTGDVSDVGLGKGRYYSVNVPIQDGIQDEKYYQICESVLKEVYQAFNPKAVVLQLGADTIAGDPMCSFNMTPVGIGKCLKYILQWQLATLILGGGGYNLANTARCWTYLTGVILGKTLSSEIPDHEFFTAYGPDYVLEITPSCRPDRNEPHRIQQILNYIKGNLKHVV
Procedure, shortened: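 HDAC8 mixed with compound at various concentrations, fluorogenic substrate added, 37 °C for 30 min; stopped with developer containing trypsin and TSA. Fluorescence read after 20 min (ex 390/em 460 nm); inhibition relative to control wells, IC50 by regression of concentration/inhibition data; mean ± SD of at least three determinations.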

[2] = test system: HeLa; experiment: Cytotoxicity against human HeLa cells after 48 hrs by MTT assay; format: functional, cell-based
[3] = test system: K562; experiment: Cytotoxicity against human K562 cells after 48 hrs by MTT assay; format: functional, cell-based; conditions: K562, 48 h
[4] = test system: NB-4; experiment: Cytotoxicity against human NB4 cells after 48 hrs by MTT assay; format: functional, cell-based; conditions: NB-4, 48 h
[5] = test system: HL-60; experiment: Cytotoxicity against human HL60 cells after 48 hrs by MTT assay; format: functional, cell-based; conditions: HL-60, 48 h
[6] = target: Histone deacetylase; experiment: Inhibition of HDAC in human HeLa cell nuclear extract after 30 mins by fluorescence microplate reader; format: protein assay
[7] = target: T2, Protein deacetylase HDAC6 (Homo sapiens, UniProt Q9UBN7); experiment: Inhibition of HDAC6 in human HeLa cell nuclear extract after 30 mins by fluorescence microplate reader
T2 sequence (Q9UBN7 whole entry): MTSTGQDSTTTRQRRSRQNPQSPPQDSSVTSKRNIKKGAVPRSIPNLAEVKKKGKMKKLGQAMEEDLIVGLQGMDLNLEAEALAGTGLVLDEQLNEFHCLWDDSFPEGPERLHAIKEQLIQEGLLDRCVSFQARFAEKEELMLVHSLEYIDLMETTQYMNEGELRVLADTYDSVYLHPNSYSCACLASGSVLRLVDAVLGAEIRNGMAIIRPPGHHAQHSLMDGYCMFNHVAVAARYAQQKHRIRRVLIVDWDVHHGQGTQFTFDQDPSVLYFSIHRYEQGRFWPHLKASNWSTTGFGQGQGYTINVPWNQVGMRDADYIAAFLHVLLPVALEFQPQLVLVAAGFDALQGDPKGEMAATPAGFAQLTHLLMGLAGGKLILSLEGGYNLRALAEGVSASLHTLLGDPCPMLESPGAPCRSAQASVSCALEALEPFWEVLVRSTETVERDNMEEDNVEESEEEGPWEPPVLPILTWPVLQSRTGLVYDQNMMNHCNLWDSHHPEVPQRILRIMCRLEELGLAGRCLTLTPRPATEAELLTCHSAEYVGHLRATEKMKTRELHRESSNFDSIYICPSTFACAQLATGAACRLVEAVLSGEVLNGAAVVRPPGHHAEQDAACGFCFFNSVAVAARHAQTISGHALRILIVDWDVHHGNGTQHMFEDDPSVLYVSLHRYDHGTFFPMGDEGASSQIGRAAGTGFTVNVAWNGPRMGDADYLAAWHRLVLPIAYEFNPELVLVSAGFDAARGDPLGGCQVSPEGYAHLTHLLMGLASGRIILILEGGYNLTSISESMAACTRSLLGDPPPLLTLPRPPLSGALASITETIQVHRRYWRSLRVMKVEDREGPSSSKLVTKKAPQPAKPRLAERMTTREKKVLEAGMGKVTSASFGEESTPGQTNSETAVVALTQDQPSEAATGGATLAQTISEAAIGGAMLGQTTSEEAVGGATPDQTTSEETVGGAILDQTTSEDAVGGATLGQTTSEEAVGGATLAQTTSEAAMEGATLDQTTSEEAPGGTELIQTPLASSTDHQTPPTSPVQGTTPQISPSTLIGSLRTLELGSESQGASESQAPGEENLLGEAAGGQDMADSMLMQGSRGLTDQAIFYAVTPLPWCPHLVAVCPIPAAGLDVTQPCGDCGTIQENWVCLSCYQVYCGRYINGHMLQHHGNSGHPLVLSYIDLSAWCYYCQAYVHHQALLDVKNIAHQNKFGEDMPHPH

[8] = test system: MDA-MB-231; experiment: Cytotoxicity against human MDA-MB-231 cells after 48 hrs by MTT assay; format: functional, cell-based; conditions: MDA-MB-231, 48 h
[9] = test system: MDA-MB-231; experiment: Antitumor activity against human MDA-MB-231 cells xenografted in athymic nude mouse assessed as tumor growth inhibition at 90 mg/kg, ip qd for 21 days; format: functional; conditions: route intraperitoneal
[10] = test system: MDA-MB-231; experiment: Antitumor activity against human MDA-MB-231 cells xenografted in athymic nude mouse assessed as tumor growth delay at 90 mg/kg, ip qd for 21 days; format: functional, organism-based; design: dose 90 mg/kg
[11] = test system: A549; experiment: Cytotoxicity against human A549 cells after 48 hrs by MTT assay; format: functional, cell-based; conditions: A549, 48 h
Procedure, shortened: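 Cells kept in RPMI1640 with 10% FBS, 37 °C, 5% CO₂; seeded day before dosing, grown ≥4 h, treated with a concentration series for 48 h. MTT 0.5% solution added, 4 h further; formazan dissolved in DMSO 15 min, absorbance at 570 nm. Mean of three experiments.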

Row | Structure (SMILES) | pIC50 [1] | IC50 [6] [nM] | pIC50 [7] | pIC50 [2] | pIC50 [3] | pIC50 [4] | also measured
1 | COc1ccc(NC(=O)[C@@H]2Cc3ccc(OCC(=O)NO)cc3CN2C(=O)[C@@H](N)Cc2ccccc2)cc1 | 6.43 |  |  |  |  |  | 
2 | CC[C@H](C)[C@@H](CN1Cc2cc(OCC(=O)NO)ccc2C[C@H]1C(=O)Nc1ccc(OC)cc1)NC(=O)CC(C)(C)C | 6.48 | 297 | 6.80 | 4.20 | 5.00 | 5.25 | pIC50 [8]: 5.60; pIC50 [5]: 4.59; T/C [9]: 87%; Activity [10]: Active
3 | COc1ccc(NC(=O)[C@@H]2Cc3ccc(OCC(=O)NO)cc3CN2C(=O)Cc2ccccc2)cc1 | 6.85 |  |  |  |  |  | pIC50 [11]: 3.93; pIC50 [8]: 5.35
4 | COc1ccc(NC(=O)[C@@H]2Cc3ccc(OCC(=O)NO)cc3CN2C(=O)[C@@H](N)Cc2ccc(O)cc2)cc1 | 6.20 |  |  |  |  |  | 
5 | O=C(COc1ccc2c(c1)CN(C(=O)CCc1ccccc1)[C@H](C(=O)NCCc1ccccc1)C2)NO | 6.16 |  |  |  |  |  | 
6 | CC[C@H](C)[C@H](NC(=O)C1CCNCC1)C(=O)N1Cc2cc(OCC(=O)NO)ccc2C[C@H]1C(=O)Nc1ccc(OC)cc1.Cl | 5.84 | 71 | 6.77 | 3.99 | 4.29 | < 3.70 | 
7 | COc1ccc(NC(=O)[C@@H]2Cc3ccc(OCC(=O)NO)cc3CN2CCc2ccccc2)cc1 | 5.99 |  |  |  |  |  | 
8 | COc1ccc(NC(=O)[C@@H]2Cc3ccc(OCC(=O)NO)cc3CN2CCCc2ccccc2)cc1 | 5.76 |  |  |  |  |  | 
9 | COc1ccc(NC(=O)[C@@H]2Cc3ccc(OCC(=O)NO)cc3CN2C(=O)CN)cc1 | 5.67 |  |  |  |  |  | 

Now from value to compound, other results behind:

Row | pIC50 [1] | IC50 [6] [nM] | pIC50 [7] | Structure (SMILES) | pIC50 [2] | pIC50 [3] | pIC50 [4] | also measured
10 | 6.72 | 65 | 6.85 | CC[C@H](C)[C@H](NC(=O)[C@@H]1CCCN1C(=O)OC(C)(C)C)C(=O)N1Cc2cc(OCC(=O)NO)ccc2C[C@H]1C(=O)Nc1ccc(OC)cc1 | 3.74 | 5.63 | 5.29 | pIC50 [5]: 4.11
11 | 6.98 |  |  | COc1ccc(NC(=O)[C@@H]2Cc3ccc(OCC(=O)NO)cc3CN2C(=O)[C@@H](NC(=O)OC(C)(C)C)C(C)C)cc1 |  |  |  | pIC50 [11]: 6.08; pIC50 [8]: 5.80
12 | 6.70 | 128 | 6.94 | CC[C@H](C)[C@H](NC(=O)[C@@H](NC(=O)OC(C)(C)C)C(C)C)C(=O)N1Cc2cc(OCC(=O)NO)ccc2C[C@H]1C(=O)Nc1ccc(OC)cc1 | 3.78 | 5.56 | 4.20 | 
13 | 6.99 |  |  | COc1ccc(NC(=O)[C@@H]2Cc3ccc(OCC(=O)NO)cc3CN2C(=O)[C@H](Cc2ccccc2)NC(=O)OC(C)(C)C)cc1 |  |  |  | pIC50 [11]: 4.90; pIC50 [8]: 5.89
14 | 7.17 | 73 | 6.79 | CC[C@H](C)[C@H](NC(=O)[C@@H](N)C(C)C)C(=O)N1Cc2cc(OCC(=O)NO)ccc2C[C@H]1C(=O)Nc1ccc(OC)cc1.Cl | 3.93 | 4.69 | 4.16 | 
15 | 6.29 |  |  | COc1ccc(NC(=O)[C@@H]2Cc3ccc(OCC(=O)NO)cc3CN2C(=O)CNC(=O)OC(C)(C)C)cc1 |  |  |  | 
16 | 7.33 | 108 | 6.72 | CC[C@H](C)[C@H](NC(=O)[C@@H]1CCCN1)C(=O)N1Cc2cc(OCC(=O)NO)ccc2C[C@H]1C(=O)Nc1ccc(OC)cc1.Cl | < 3.70 | 5.18 | 5.03 | pIC50 [5]: 4.16
